Measured values taken from PubChem BioAssay.
Activity calls are given as the source filed them.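 How the source made its calls, unless noted: active means viability at or under a set limit in both replicates, limit being median viability minus 3 SD (cut at about 48% in these data, passing the limit was not always enough); inconclusive means at or under the limit in just one replicate; inactive means at or above the limit in both replicates.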

How the values were obtained:
[1] = reducers of endogenous Her2 protein level, primary screen, SKBR3 breast tumor cells, AlphaScreen, ATP viability (AID 461;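 active means Her2 level under about 52% in both replicate screens, with viability over 70% of control, limit read from the data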;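 on Her2 level: lower value means less Her2 protein in the cells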;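 on viability: percent of carrier control wells set as 100% viability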); details: 18-24 h, measured here: SKBR3 viability, ATP luminescence, at 10 µM
[2] = biological target: Receptor tyrosine-protein kinase erbB-2 (Homo sapiens) (UniProt P04626); test: as above; details: 18-24 h, at 10 µM, stronger effect = lower value
Receptor tyrosine-protein kinase erbB-2 (Homo sapiens), sequence (P04626 whole entry, looked up): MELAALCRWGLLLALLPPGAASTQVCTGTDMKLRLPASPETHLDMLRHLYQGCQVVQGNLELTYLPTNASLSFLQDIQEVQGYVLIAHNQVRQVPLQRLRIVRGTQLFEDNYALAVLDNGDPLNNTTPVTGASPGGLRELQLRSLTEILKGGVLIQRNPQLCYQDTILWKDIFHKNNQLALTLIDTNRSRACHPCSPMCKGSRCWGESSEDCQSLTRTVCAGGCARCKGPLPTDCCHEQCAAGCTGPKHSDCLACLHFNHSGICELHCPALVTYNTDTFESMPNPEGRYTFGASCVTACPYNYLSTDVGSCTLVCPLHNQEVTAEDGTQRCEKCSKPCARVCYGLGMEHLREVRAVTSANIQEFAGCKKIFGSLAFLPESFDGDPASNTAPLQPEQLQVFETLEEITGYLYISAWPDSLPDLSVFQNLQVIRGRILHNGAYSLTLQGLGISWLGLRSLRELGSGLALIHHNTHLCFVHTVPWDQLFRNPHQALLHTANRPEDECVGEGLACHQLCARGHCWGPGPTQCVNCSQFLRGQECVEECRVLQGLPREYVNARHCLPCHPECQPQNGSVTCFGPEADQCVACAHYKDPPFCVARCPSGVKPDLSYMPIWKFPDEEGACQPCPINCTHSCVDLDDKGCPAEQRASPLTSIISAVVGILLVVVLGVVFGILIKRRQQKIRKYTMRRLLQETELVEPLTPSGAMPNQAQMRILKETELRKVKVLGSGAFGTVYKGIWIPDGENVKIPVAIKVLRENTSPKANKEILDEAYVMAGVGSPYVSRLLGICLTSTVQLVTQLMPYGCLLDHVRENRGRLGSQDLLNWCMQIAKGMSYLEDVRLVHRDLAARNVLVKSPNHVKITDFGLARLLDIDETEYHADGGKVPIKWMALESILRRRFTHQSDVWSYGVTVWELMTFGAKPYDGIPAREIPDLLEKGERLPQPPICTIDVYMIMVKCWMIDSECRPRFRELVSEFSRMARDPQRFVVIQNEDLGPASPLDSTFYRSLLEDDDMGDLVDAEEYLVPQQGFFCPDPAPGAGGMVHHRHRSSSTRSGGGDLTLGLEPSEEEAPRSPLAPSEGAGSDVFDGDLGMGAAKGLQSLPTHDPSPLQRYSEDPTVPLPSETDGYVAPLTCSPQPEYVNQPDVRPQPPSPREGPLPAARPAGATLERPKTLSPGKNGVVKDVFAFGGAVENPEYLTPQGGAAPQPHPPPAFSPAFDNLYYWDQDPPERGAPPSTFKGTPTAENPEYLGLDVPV

[3] = SK-BR-3 cell growth inhibitors, pilot screen, 24 h, human (AID 572;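 active means viability at or below 10% of carrier control in both of two separate runs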;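 further: compound exposure lasted between 18 and 24 h rather than exactly 24 h; 100% = carrier-treated control wells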); details: SK-BR-3 viability, CellTiter-Glo luminescence, at 10 µM, stronger effect = lower value
[4] = HUVEC growth inhibition – cell-based, human, primary screen (AID 575;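 active means viability at or below 30% in both replicate assays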;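 further: 100% = median of untreated cell wells with 0.1% DMSO on each plate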); details: HUVEC proliferation, CellTiter-Glo luminescence, 72 h; at 10 µM; stronger effect = lower value
How it was run: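 System: primary human umbilical vein endothelial cells; Quantity: 1250 endothelial cells in each well; Buffer or medium: supplemented EBM, 2% fetal bovine serum; Doses: one dose, 10 µM final, 0.1% DMSO; Incubation: 72 h compound incubation; Technique: ATP-based CellTiter-Glo luminescent read; Evaluation: percent of median DMSO-control luminescence; Controls: vehicle and MePR control wells.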

[5] = growth inhibitors of H69AR lung tumor, primary screen, human, duplicate replicates (AID 580); details: H69AR lung tumor cells viability, ATP luminescence, 72 h; at 10 µM; stronger effect = lower value;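 further: 100% = mean luminescence of untreated wells and 0% = no signal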
[6] = reversal of MRP1-mediated doxorubicin resistance, pilot screen, H69AR cells, doxorubicin co-treatment (AID 601;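 active means viability loss from added drug above about 55%, and viability with drug at most 40%, in both replicates, limit read from the data, passing the limit was not always enough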); details: CellTiter-Glo, 72 h, at 10 µM; for differential viability (reversal): stronger effect = higher value
[7] = 384-well plate pilot, post-Golgi transport modulator project, inhibition of yeast transport mutant growth (AID 636; in the data active means inhibition above about 31%); details: absorbance 615 nm, about 18 h, stronger effect = higher value
[8] = growth suppression of yeast trafficking mutant, preliminary HTS, modulators of trafficking downstream of Golgi apparatus project, 1536-format plate, OD 615 nm (AID 637; in the data active means inhibition above about 30%); details: yeast transport mutant growth, absorbance 615 nm, 18 h; stronger effect = higher value
[9] = H69AR cells + 2 uM doxorubicin, measured here: viability with 2 uM doxorubicin, stronger effect = lower value
[10] = H69AR cells, compound alone cytotoxicity

| Compound | viability [1] [%] | Her2 level [2] | viability [3] | viability [4] | viability [5] | differential viability (reversal) ([6]; H69AR cells + 2 uM doxorubicin) | viability [6, 9] [%] | viability [6, 10] [%] | inhibition [7] | inhibition [8] |
| --- | --- | --- | --- | --- | --- | --- | --- | --- | --- | --- |
| CCOC(=O)c1c(-c2cccs2)csc1NC(=O)CCCC(=O)O | 110 | 87% (inactive) | 110% (inactive) | 78.3% (inactive) | 83.4% (inactive) | 1.06% (inactive) | 82.4 | 83.4 | -5.79% (inactive) | -3.27% (inactive) |
| O=C(COc1ccc(S(=O)(=O)NC2CCCCC2)cc1Cl)NCC1CCCO1 (stereo not given) | 88.5 | 98% (inactive) | 88.5% (inactive) | 98.6% (inactive) | 89.4% (inactive) | 0.36% (inactive) | 89 | 89.4 | -5.07% (inactive) | -7.78% (inactive) |
| CC(C)(C)NC(=O)Cn1nnnc1-c1nonc1N | 93 | 94.5% (inactive) | 93% (inactive) | 109% (inactive) | 105% (inactive) | 13.3% (inactive) | 91.3 | 105 | -6.53% (inactive) | 5.25% (inactive) |
| Cc1c(C(=O)O)oc2ccc(S(=O)(=O)NCc3ccccc3)cc12 | 105 | 113% (inactive) | 105% (inactive) | 113% (inactive) | 106% (inactive) | 0.815% (inactive) | 105 | 106 | -3.42% (inactive) | -6.51% (inactive) |
| O=C1N(c2ccccc2)C2CS(=O)(=O)CC2N1c1ccc(Br)cc1 (stereo not given) | 102 | 88.5% (inactive) | 102% (inactive) | 97.7% (inactive) | 101% (inactive) | 17.5% (inactive) | 83.2 | 101 | -6.4% (inactive) | -0.95% (inactive) |
| CC1(C)Cc2nc3oc4c(N(CCO)Cc5ccccc5)ncnc4c3cc2CO1 | 95.5 | 86.5% (inactive) | 95.5% (inactive) | 92.5% (inactive) | 86.2% (inactive) | 4.17% (inactive) | 82.1 | 86.2 | -1.76% (inactive) | -4.33% (inactive) |
| Cc1c[nH]c2cccc(OCC(O)CNC(C)(C)C)c12 (stereo not given) | 91.5 | 96% (inactive) | 91.5% (inactive) | 100% (inactive) | 88.3% (inactive) | 0.28% (inactive) | 88 | 88.3 | -3.6% (inactive) | 17.8% (inactive) |
| N#Cc1nc(-c2ccco2)oc1NCCc1ccccc1 | 92.5 | 98.5% (inactive) | 92.5% (inactive) | 90.6% (inactive) | 97.4% (inactive) | 14.8% (inactive) | 82.6 | 97.4 | -5.58% (inactive) | -10.5% (inactive) |
| Cc1oc(-c2ccccc2F)nc1CS(=O)(=O)CC(=O)N1CCN(Cc2ccccc2)CC1 | 77.5 | 91.5% (inactive) | 77.5% (inactive) | 102% (inactive) | 90.2% (inactive) | -1.19% (inactive) | 91.4 | 90.2 | -3.07% (inactive) | -0.98% (inactive) |
| Cc1ccc(-c2nnn(CC(=O)NC3CC4CCC3C4)n2)cc1 (stereo not given) | 109 | 91% (inactive) | 109% (inactive) | 118% (inactive) | 93.3% (inactive) | 5.1% (inactive) | 88.2 | 93.3 | -6.58% (inactive) | -6.77% (inactive) |
| COc1ccc(N=c2scc(-c3ccc(S(=O)(=O)N4CCOCC4)cc3)n2CCCO)cc1 | 85.5 | 80.5% (inactive) | 85.5% (inactive) | 96.4% (inactive) | 72.8% (inactive) | 37.2% (inactive) | 35.6 | 72.8 | 1.67% (inactive) | -8.5% (inactive) |
| CCCC(=O)Nc1nnc(Sc2ccc(N(C)C)cc2)s1 | 100 | 90% (inactive) | 100% (inactive) | 80.3% (inactive) | 101% (inactive) | 15.3% (inactive) | 85.4 | 101 | -5.2% (inactive) | -8.73% (inactive) |
| CC(=O)Nc1ccc(NS(=O)(=O)C(F)(F)F)cc1 | 82.5 | 97% (inactive) | 82.5% (inactive) | 93.9% (inactive) | 92.6% (inactive) | -3.72% (inactive) | 96.3 | 92.6 | -2.34% (inactive) | 1.48% (inactive) |
| COc1ccc(CCNC(=O)c2cc(-c3cc(C)c(C)cc3O)n[nH]2)cc1OC | 93.5 | 87.5% (inactive) | 93.5% (inactive) | 86.6% (inactive) | 77% (inactive) | 1.53% (inactive) | 75.5 | 77 | -3.82% (inactive) | -4% (inactive) |
